Screening results (PubChem)
HSF1 activator – increases HSF-1 driven luciferase reporter signal; activation, % at 9 µM; actives 1.7% (n = 300,000); NIH3T3-HGL HSF-1 luciferase reporter, MG132, 8 h; 100% = twice DMSO control signal;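 active = mean replicate activation of at least 50% with a set share of replicates each reaching 50%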
L major viab – Leishmania major promastigote growth inhibition. Leishmania major promastigotes, resazurin fluorescence viability. inhibition, % at 10 µM. actives 9% (n = 200,000). AID 1063; in the data active = inhibition above about 50%;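 also: promastigotes grown with compound for 44 hours at 28 °C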
T cruzi inh – blocks replication of Trypanosoma cruzi; T. cruzi beta-gal in NIH3T3, luminescence, 90 h; actives 1.4% (n = 300,000); AID 1885; inhibition, % (test concentration not listed);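 active = mean inhibition across valid replicates above about 55%, limit read from the data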;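 also: signal also drops with host cell toxicity which is not excluded here; higher percent means less beta-gal luminescence so fewer parasites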
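compound dosing = single 50 nL compound addition per well in DMSO | material = NIH/3T3 host cells with β-galactosidase reporter T. cruzi | input = 5,000 host fibroblasts per well | timing = ≥90 h infection period, 3 h prior cell attachment | read-out basis = percent inhibition of parasite-derived β-gal signal | detection = GalScreen β-gal luminescence, detergent lysis, 60 min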
Hsp70 activator – switches on Hsp70 transcription. HeLa Hsp70 promoter luciferase reporter, luminescence; scaled: vehicle 0, proteasome-inhibitor control 100%. activation, % at 10 µM. AID 1203. actives 0.04% (n = 200,000);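 active = activation above the mean across all tested compounds plus 3 SD, cutoff set per campaign, cut at about 5.5% in these data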
HSF1 inhib – HSF1 inhibition; activity change, negative = inhibition, % at 7.5 µM (by protocol); actives 0.77% (n = 300,000); NIH3T3-HGL HSE-luciferase, MG132-induced, luminescence 8 h; hits give low values;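 active = more than half of replicate wells show activity change below -50%, luminescence cut by over half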;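 also: luciferase reports HSF-1 transcriptional activity via heat shock element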
Large screens that a line does not name were inactive. Shown is part of a subset that was picked to be rich in hits.

CCOc1ccc(C(=O)C(C)OC(=O)Cn2[nH]c(=O)c3ccccc3c2=O)cc1 (stereo not given)	none (no result: L major viab, Hsp70 activator)
CCN(Cc1nc(-c2ccc(C)cc2)no1)C(=O)c1ccco1	none (no result: L major viab, Hsp70 activator)
CC1=C(C(=O)Nc2ccccc2C)C(c2cccs2)NC(=S)N1 (stereo not given)	HSF1 inhib -50.8
COc1ccc(NS(=O)(=O)c2cc(NC(=O)c3ccco3)ccc2N2CCCC2)cc1	L major viab 82
Cc1ccc(S(=O)(=O)/N=C(/Nc2ccc(F)cc2F)c2ccc(F)cc2)cc1	none (no result: L major viab, Hsp70 activator)
O=C(O)CCC(=O)Nc1ccc(N=Nc2ccccc2)cc1	none
CCCN(Cc1ccccc1)C(=S)Nc1ccc(OCC)cc1	none
Cn1cc(C(=O)Nc2ccc(C#N)cc2)c2ccccc2c1=O	none (no result: L major viab, Hsp70 activator)
Cn1cccc1C1C(C#N)=C(N)OC2=C1C(=O)CC(C)(C)C2 (stereo not given)	none
CN(C)CC(O)COc1ccc(-c2ccc(C#N)cc2)cc1 (stereo not given)	L major viab 98
COC(=O)c1ccc(C(=O)N2CCCC(Nc3ccc(F)c(F)c3)C2)cc1 (stereo not given)	none (no result: L major viab, Hsp70 activator)
CS(=O)(=O)c1ccc(Oc2ccc(-c3nnco3)cc2)c([N+](=O)[O-])c1	none (no result: L major viab, Hsp70 activator)
CCc1ccc(OCC(=O)NC(NC(=S)Nc2ccccc2C)C(Cl)(Cl)Cl)cc1 (stereo not given)	T cruzi inh 55.1
COCCNc1nnc(SCC(=O)c2c[nH]c3ccccc23)s1	none
CN(/C=C/c1c([N+](=O)[O-])c(=O)n(C)c(=O)n1C)c1ccccc1	none
Cc1nn(Cc2ccc(F)cc2)c(C)c1NC(=O)c1cnn2c1NC(c1ccccc1)CC2C(F)(F)F (stereo not given)	L major viab 73
O=C1/C(=N/n2cnnc2)c2ccccc2N1Cc1ccccc1	L major viab 85
O=C(C1CCCCC1)N1CCN(S(=O)(=O)c2ccc(Cl)cc2)CC1	none
O=C(Cn1ncn2c(cc3sccc32)c1=O)NC1CCCC1	none (no result: L major viab, Hsp70 activator)
O=C(c1ccco1)N1CCN(Cc2cc(=O)c(OCc3c(F)cccc3Cl)co2)CC1	none (no result: L major viab, Hsp70 activator)
COc1cc(C(=O)Oc2ccccc2/C=N/NC(=O)c2ccc(C)c(Cl)c2)cc(OC)c1OC	T cruzi inh 55
O=C1[C@H]2[C@H](C=CC[C@H]2C(=O)N2CCOCC2)CCN1Cc1ccccc1	none (no result: L major viab, Hsp70 activator)
CCNC(=S)NNC(=O)c1cc(-c2cccc(C)c2)nc2ccccc12	L major viab 95
O=S1(=O)c2ccccc2N=NN1Cc1ccc(Cl)c(Cl)c1	none
O=C(Nc1ccc(C2SCCS2)cc1)c1ccccc1	HSF1 activator 54 (no result: L major viab, Hsp70 activator)
CCOc1cc(CNCCSc2nnnn2C)cc(Br)c1OCc1ccccc1F	T cruzi inh 67.9
Cc1ccc(N=Nc2cc(C)ccc2O)c(C)c1	none (no result: L major viab, Hsp70 activator)
Fc1ccc(/C=N/Nc2nc3ccccc3[nH]2)cc1F	HSF1 activator 95, L major viab 90
O=Cc1ccc(O)c2ncccc12	T cruzi inh 57, HSF1 inhib inconclusive (no result: L major viab, Hsp70 activator)
CCOc1ccc(C(=O)NNC2CC(=O)N(CCc3ccccc3)C2=O)cc1OC (stereo not given)	L major viab 63
S=C(Nc1ccc(N2CCOCC2)cc1)Nc1ccc2snnc2c1	none
CCSc1nc2ccccc2n1C(=O)/C=C/c1ccc(OC)c(OC)c1	HSF1 activator 81.8
O=C(/C=C/c1ccc(Cl)cc1Cl)NCCN1CCOCC1	L major viab 71
COC(=O)Nc1cc(C)nc2ccccc12	L major viab 55
CCn1c(=O)cc(SCC(=O)N2CCN(C)CC2)c2ccccc21	HSF1 activator 63.2
COc1cc(/C=C/C(=O)N2CCN(C(=O)/C=C/c3cc(OC)c(OC)c(OC)c3)CC2)cc(OC)c1OC	none (no result: L major viab, Hsp70 activator)
CSc1ncccc1C(=O)NC1CC(C)(C)Cc2c1cnn2-c1ccccc1C (stereo not given)	none (no result: L major viab, Hsp70 activator)
CC(Cc1ccccc1)NC(=O)/C=C/c1ccc([N+](=O)[O-])cc1 (stereo not given)	none
O=C1C(=C2SCCCS2)CC/C1=C\c1ccc(F)cc1	HSF1 inhib -75
COc1ccccc1C(CC(=O)Nc1ccc(C)c(C)c1)c1ccc(OC(C)C)cc1 (stereo not given)	L major viab 51
CN(C)CCCN(Cc1ccccc1)C(=S)Nc1ccc(F)c(Cl)c1	none
